Drawing on the RNAGym collection of RNA variant scans (doi:10.1002/anie.201605470), this text covers self-cleavage for 167 variants.

B1: Osa-1-4 twister ribozyme (parent)
chain: CCGCCUAACACUGCCAAUGCCGGUCCCAAGCCCGGAUAAAAGUGGAGGGGGCGG

This data set covers variants of B1. Kind of data set: self-cleavage, relative activity (ratio to wild type); higher = more cleavage; co-transcriptional. An outline of the steps: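 For each read, cleavage status was taken from whether upstream sequence was present. The reads came from an Oryza sativa twister ribozyme of 54 nucleotides, whose DNA template was synthesised with 97 % wild-type base and 1 % of each other base at the 48 positions downstream of the cleavage site. The template was transcribed in vitro at 37 °C for 2 h with co-transcriptional self-cleavage, and the RNA was reverse-transcribed using a template-switching oligonucleotide, PCR-amplified and deep-sequenced. Relative activity is the fraction cleaved normalised to wild type.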
As for A7C C11G, the self-cleavage stood at 0.04.

In the case of A7U G30U, the self-cleavage was 0.02.

As to A7U G30C, the self-cleavage was 0.02.

For A7U G30A, the self-cleavage was determined as 0.06.

For the variant A7U U37A, the self-cleavage came to 0.07.

As to A7U U37C, the self-cleavage came to 0.08.

Consider A7U U37G, for which the self-cleavage was 0.1.

As for A7U G19U, the self-cleavage was found to be 0.1.

With A7U G19C, the self-cleavage came out at 0.03.

For A7U G19A, the self-cleavage turned out to be 0.06.

Consider A7C G22U, for which the self-cleavage was 0.04.

Consider A7C G22A, for which the self-cleavage worked out at 0.07.

Regarding A7C G22C, the self-cleavage came to 0.02.

In the case of A7G C26G, the self-cleavage was 0.19.

For A7G C26U, the self-cleavage came out at 0.13.

On to A7G C26A, for which the self-cleavage turned out to be 0.04.

For A7G C21A, the self-cleavage came out at 0.1.

Consider A7G C21U, for which the self-cleavage worked out at 0.23.

Take A7G C21G: the self-cleavage was 0.03.

Consider A7C G44U, for which the self-cleavage turned out to be 0.05.

With A7C G44C, the self-cleavage was determined as 0.05.

In the case of A7C G44A, the self-cleavage came out at 0.05.

Turning to A7G G34U, the self-cleavage turned out to be 0.12.

Turning to A7G G34A, the self-cleavage was 0.21.

As for A7G G34C, the self-cleavage was 0.14.

With A7G C32A, the self-cleavage turned out to be 0.05.

Consider A7G C32G, for which the self-cleavage is 0.09.

With A7G C32U, the self-cleavage was 0.08.

Take A7G U12A: the self-cleavage worked out at 0.16.

Consider A7G U12G, for which the self-cleavage stood at 0.12.

Turning to A7G U12C, the self-cleavage stood at 0.1.

Turning to A7C C25U, the self-cleavage turned out to be 0.04.

Regarding A7C C25A, the self-cleavage was determined as 0.05.

On to A7C C25G, for which the self-cleavage was determined as 0.02.

As for A7C C33A, the self-cleavage is 0.05.

For the variant A7C C33G, the self-cleavage came out at 0.02.

In the case of A7C C33U, the self-cleavage stood at 0.04.

For the variant A8C, the self-cleavage turned out to be 0.07.

In the case of A7U G34C, the self-cleavage came out at 0.1.

On to A7U G34U, for which the self-cleavage is 0.07.

A7U G34A: the self-cleavage came to 0.08.

With A7U G47A, the self-cleavage was 0.05.

A7U G47U: the self-cleavage is 0.04.

Turning to A7U G47C, the self-cleavage was found to be 0.04.

Consider A7C C15G, for which the self-cleavage was determined as 0.07.

Take A7C C15A: the self-cleavage stood at 0.04.

For A7C C15U, the self-cleavage is 0.04.

Take A7G G19C: the self-cleavage turned out to be 0.06.

As for A7G G19U, the self-cleavage was found to be 0.07.

As to A7G G19A, the self-cleavage is 0.15.

A7U G45U: the self-cleavage stood at 0.02.

As for A7U G45A, the self-cleavage is 0.05.

Turning to A7U G45C, the self-cleavage was 0.04.

Turning to A7C C21G, the self-cleavage came to 0.01.

In the case of A7C C21U, the self-cleavage stood at 0.04.

With A7C C21A, the self-cleavage was found to be 0.06.

In the case of A7G G48C, the self-cleavage was 0.05.

Take A7G G48U: the self-cleavage turned out to be 0.05.

Turning to A7G G48A, the self-cleavage is 0.06.

On to A7G G51C, for which the self-cleavage stood at 0.05.

A7G G51U: the self-cleavage was 0.08.

For A7G G51A, the self-cleavage came to 0.12.

In the case of A7C G49A, the self-cleavage amounted to 0.02.

As for A7C G49C, the self-cleavage was 0.01.

As for A7C G49U, the self-cleavage stood at 0.02.

Consider A7U G53C, for which the self-cleavage came to 0.03.

With A7U G53U, the self-cleavage worked out at 0.05.

For the variant A7U G53A, the self-cleavage was determined as 0.08.

Turning to A7U C26U, the self-cleavage was 0.07.

In the case of A7U C26A, the self-cleavage was 0.02.

On to A7U C26G, for which the self-cleavage came to 0.05.

In the case of A7G G22U, the self-cleavage is 0.1.

A7G G22A: the self-cleavage is 0.18.

A7G G22C: the self-cleavage was determined as 0.08.

As to A7C U12G, the self-cleavage was 0.09.

As for A7C U12C, the self-cleavage was 0.04.

As for A7C U12A, the self-cleavage is 0.05.

Regarding A7U U24G, the self-cleavage came out at 0.02.

For A7U U24A, the self-cleavage turned out to be 0.06.

Take A7U U24C: the self-cleavage was found to be 0.04.

As for A7C G50C, the self-cleavage was found to be 0.04.

With A7C G50A, the self-cleavage was 0.04.

A7C G50U: the self-cleavage was determined as 0.04.

For the variant A7C A8U, the self-cleavage worked out at 0.06.

As for A7C A8C, the self-cleavage amounted to 0.07.

A7C A8G: the self-cleavage was found to be 0.05.

Consider A7C G34C, for which the self-cleavage came to 0.04.

With A7C G34A, the self-cleavage turned out to be 0.03.

Regarding A7C G34U, the self-cleavage worked out at 0.05.

Take A7C G51A: the self-cleavage is 0.04.

With A7C G51U, the self-cleavage stood at 0.03.

For A7C G51C, the self-cleavage is 0.02.

For A7G G45C, the self-cleavage is 0.04.

On to A7G G45U, for which the self-cleavage worked out at 0.05.

Consider A7G G45A, for which the self-cleavage came to 0.08.

As to A7U G42A, the self-cleavage stood at 0.09.

For A7U G42C, the self-cleavage came out at 0.05.

In the case of A7U G42U, the self-cleavage is 0.03.

For A7C C52U, the self-cleavage was found to be 0.06.

As for A7C C52G, the self-cleavage was determined as 0.07.

With A7C C52A, the self-cleavage was determined as 0.06.

Turning to A7G G47C, the self-cleavage was determined as 0.05.

For the variant A7G G47U, the self-cleavage came to 0.07.

In the case of A7G G47A, the self-cleavage came to 0.08.

As to A7G C25A, the self-cleavage is 0.05.

Consider A7G C25G, for which the self-cleavage is 0.06.

As to A7G C25U, the self-cleavage was found to be 0.17.

As for A7G C20U, the self-cleavage came to 0.43.

With A7G C20A, the self-cleavage stood at 0.5.

In the case of A7G C20G, the self-cleavage was determined as 0.11.

Take A7U C15U: the self-cleavage is 0.06.

A7U C15A: the self-cleavage is 0.06.

As to A7U C15G, the self-cleavage came out at 0.11.

Consider A7G U37G, for which the self-cleavage stood at 0.58.

In the case of A7G U37A, the self-cleavage was found to be 0.27.

Take A7G U37C: the self-cleavage amounted to 0.46.

Regarding A7C C26A, the self-cleavage worked out at 0.03.

Take A7C C26U: the self-cleavage is 0.05.

With A7C C26G, the self-cleavage was found to be 0.02.

Turning to A7U C27U, the self-cleavage is 0.06.

A7U C27G: the self-cleavage worked out at 0.04.

As to A7U C27A, the self-cleavage is 0.06.

A7G G23U: the self-cleavage stood at 0.04.

In the case of A7G G23C, the self-cleavage came to 0.06.

For the variant A7G G23A, the self-cleavage turned out to be 0.14.

As to A7U C9A, the self-cleavage amounted to 0.05.

With A7U C9U, the self-cleavage was determined as 0.04.

In the case of A7U C9G, the self-cleavage was 0.05.

With A7C C14U, the self-cleavage turned out to be 0.04.

As for A7C C14A, the self-cleavage was 0.04.

For the variant A7C C14G, the self-cleavage amounted to 0.03.

As for A7G C27A, the self-cleavage amounted to 0.07.

With A7G C27U, the self-cleavage came out at 0.1.

A7G C27G: the self-cleavage stood at 0.07.

Take A7U C33U: the self-cleavage worked out at 0.08.

For A7U C33G, the self-cleavage was 0.03.

Turning to A7U C33A, the self-cleavage turned out to be 0.03.

For A7G G42A, the self-cleavage was 0.13.

Take A7G G42U: the self-cleavage turned out to be 0.05.

For the variant A7G G42C, the self-cleavage worked out at 0.08.

On to A7U U12G, for which the self-cleavage stood at 0.06.

For A7U U12A, the self-cleavage was determined as 0.09.

For the variant A7U U12C, the self-cleavage amounted to 0.1.

As to A7G C31U, the self-cleavage was 0.09.

For A7G C31A, the self-cleavage stood at 0.03.

Turning to A7G C31G, the self-cleavage amounted to 0.14.

Regarding A7U G54U, the self-cleavage turned out to be 0.11.

Turning to A7U G54A, the self-cleavage came to 0.07.

On to A7U G54C, for which the self-cleavage was determined as 0.06.

A7U G23U: the self-cleavage is 0.03.

For the variant A7U G23A, the self-cleavage was 0.06.

As for A7U G23C, the self-cleavage stood at 0.03.

Turning to A7C C27G, the self-cleavage was 0.02.

Consider A7C C27U, for which the self-cleavage was found to be 0.03.

Take A7C C27A: the self-cleavage is 0.06.

As to A7G C52G, the self-cleavage came out at 0.32.

In the case of A7G C52A, the self-cleavage was 0.29.

On to A7G C52U, for which the self-cleavage amounted to 0.55.

A7U C25G: the self-cleavage was 0.08.

Turning to A7U C25U, the self-cleavage is 0.2.

Take A7U C25A: the self-cleavage came to 0.03.

Turning to A7C G45C, the self-cleavage came out at 0.01.

Consider A7C G45A, for which the self-cleavage came to 0.03.

On to A7C G45U, for which the self-cleavage was 0.02.

On to A7U U43A, for which the self-cleavage worked out at 0.08.

As for A7U U43G, the self-cleavage amounted to 0.07.

With A7U U43C, the self-cleavage came to 0.07.
